STEP inh – inhibitors of human striatal-enriched phosphatase STEP | P54829 | recombinant STEP, OMFP fluorogenic substrate, fluorescence | inhibition, % at 20 µM | actives 0.25% (n = 360,000);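 active = inhibition at 20 µM, scaled per plate between control wells, above about 37%, limit read from the data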
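Assay system: isolated STEP enzyme / Timing: 20 min at room temperature, dark / Doses: 20 µM, 1% DMSO / Technique: fluorescence intensity, excitation 480 nm, emission 540 nm / Reagent: fluorogenic phosphatase substrate OMFP at 25 µM final / Measure: percent inhibition scaled to no-enzyme and uninhibited-enzyme controls, plate-pattern corrected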
SUMO1 PPI mod – SUMO1-SIM interaction modulation. P63165. SUMO1 binding to a labelled peptide, TR-FRET, 1 h. inhibition, % at 20 µM. actives 0.33% (n = 360,000). AID 602429; in the data active = inhibition above about 37%
Target sequence (P63165 whole entry, looked up): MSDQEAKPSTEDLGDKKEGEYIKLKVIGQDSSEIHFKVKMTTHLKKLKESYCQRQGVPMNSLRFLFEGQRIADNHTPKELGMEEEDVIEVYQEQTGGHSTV
LMPTP inh – LMPTP (human) inhibition; P24666; recombinant LMPTP-A, OMFP fluorogenic substrate, fluorescence intensity; inhibition, % at 20 µM; actives 0.22% (n = 360,000); AID 651560;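 active = compounds that cut the enzyme signal by at least half of the control window in the single-dose screen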
Target sequence (P24666 whole entry, looked up): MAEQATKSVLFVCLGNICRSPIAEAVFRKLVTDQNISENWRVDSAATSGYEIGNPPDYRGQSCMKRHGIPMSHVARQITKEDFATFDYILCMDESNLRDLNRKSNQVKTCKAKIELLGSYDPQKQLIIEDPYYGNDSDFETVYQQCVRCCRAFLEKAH
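Assay system: LMPTP-A phosphatase enzyme | Input: 0.625 nM enzyme | Also added: Fluorogenic phosphatase substrate OMFP at 400 µM final | Compound dosing: One test concentration per compound, 20 µM, with 3% DMSO overall | Schedule: 50 min enzyme reaction at room temperature, protected from light | Signal: Fluorescence intensity | Benchmarks: no-enzyme and uninhibited controls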
Scp1 inh – blocks human Scp-1 phosphatase activity; Q9GZU7; Recombinant Scp1, phosphopeptide, malachite green phosphate absorbance; inhibition, % at 20 µM; actives 0.88% (n = 340,000); AID 493091;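 active = inhibition above about 50% at 20 µM, limit read from the data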
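Test system: SCP-1 catalytic domain; Buffer or medium: Acidic Tris acetate buffer with magnesium and detergent; Also added: Phosphorylated 17-residue peptide substrate; Compound: single 20 µM dose, 1% DMSO; Schedule: enzyme reaction 45 min at room temperature, colour 5 min, stabilisation 30 min; Signal: Phosphate-binding colour reagent, absorbance read at 630 nm.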
DNMT1 block – blocks human DNA methyltransferase DNMT1. DNMT1 molecular beacon, Hinp1I cleavage, fluorescence. inhibition (reported as % activation of signal), % at 10 µM. P26358. actives 0.83% (n = 360,000); in the data active = inhibition above about 50%
Numbers stand for hits; - = inactive; . = not tested or not shown. A selection: hits, their analogues and other compounds. The true share with any hit is near 1.7%.

SMILES	STEP inh	SUMO1 PPI mod	LMPTP inh	Scp1 inh	DNMT1 block
Cc1ccc(NC(=O)CCN2CCN(CCO)CC2)cc1Br	-	52	-	-	-
Cc1ccc(OCCNC(=O)c2cc(C3CC3)nc3c2cnn3C(C)C)cc1	-	-	-	-	-
CSc1ccccc1NC(=O)COC(=O)c1ccc(-n2nc(C)cc2C)cc1	-	-	-	-	-
O=C(OCc1ccccc1)/C(=C/c1cccc2ccccc12)NC(=O)c1ccccc1	-	-	-	-	-
CC(=O)N1CCC(C(=O)N2c3ccccc3N=C(c3ccc4c(c3)OCO4)C2C(=O)NCc2ccccc2)CC1 (configuration not stated)	.	-	-	.	.
CCCN1CCC(=O)N(CCO)CC1	-	-	-	-	-
CCc1cc(=O)oc2cc(C)c(CN3CCCC(C)C3)c(O)c12 (configuration not stated)	-	-	-	-	-
CNc1ccc(Br)cc(C(=O)/C=C/c2ccc(Cl)cc2Cl)c1=O	-	-	-	-	67
COc1ccc(CNC(=O)O[C@]23C[C@H]4C(=O)N(c5ccccc5)C(=O)[C@H]4C[C@@]2(O)CN(S(=O)(=O)c2ccc(C)cc2)C3)cc1OC	-	-	-	.	-
C=CCn1c2ccccc2c(=O)c2cc(C#Cc3cc(OC)cc(OC)c3)ccc21	-	-	-	52	-
Cn1c2ccccc2c(=O)c2cc(C#Cc3ccccn3)ccc21	-	-	-	58	-
CCN(CC(=O)NCc1ccc(F)cc1)C(=O)/C=C/c1cc(OC)ccc1OC	-	-	-	-	-
COC(=O)[C@]1(Sc2ccc(OC)cc2)CC(=O)N[C@@H]1c1ccccc1	.	-	-	.	.
COc1ccc(CN(C)CC(=O)NCC(=O)Nc2c(C)cccc2C)cc1	-	-	-	-	-
CCOc1ccc2nc3cc(NCc4ccc(OC)cc4)ccc3c(N)c2c1	-	110	-	-	-
O=C1CC(c2ccc(O)c(O)c2)Oc2c1ccc(O)c2O (configuration not stated)	-	-	60	53	-
CCCCCCCCN1C(=O)[C@H](CC(=O)NCc2cccc(C(F)(F)F)c2)C[C@@]2(C(=O)OC)CC(C)(C)CC=C12	.	-	-	.	.
CC(C)C(NC(=O)c1cccc(S(=O)(=O)N2CCOCC2)c1)C(=O)NCc1ccc(Cl)cc1 (configuration not stated)	-	-	-	-	-
COc1ccccc1-c1c(C#N)c(N)nc2c1CCc1ccccc1-2	-	36	-	-	-
C/C(CC(=O)Nc1ccc2ccccc2c1)=N\NC(=O)c1ccc(O)c(O)c1	-	-	-	-	-
CCN1C(=O)/C(=C/C=C2/Sc3ccc4ccccc4c3N2CCO)SC1=S	-	41	-	-	-
Cc1ccc(-c2nn(-c3ccccc3)cc2C2CC(c3cccs3)=NN2C(=O)CCCC(=O)O)cc1 (configuration not stated)	-	-	-	89	-
O=C(Cn1nc(-c2ccccc2)ccc1=O)N1CCCCC1	-	-	-	-	-
CCOc1cc(N2CCOCC2)c(OCC)cc1NC(=O)c1ccccc1N1CCCC1=O	-	-	-	.	-
CCOC(=O)C12CNC(=O)C(C(=O)OCC)(CNC1=O)C2	-	40	-	-	-
SMILES	STEP inh	SUMO1 PPI mod	LMPTP inh	Scp1 inh	DNMT1 block
CCn1cnc2cc(NCc3ccc(OC)cc3)ccc21	-	-	-	-	-
CS(=O)(=O)c1ccc(C(=O)OC2CCOC2=O)cc1[N+](=O)[O-] (configuration not stated)	-	-	-	-	68
COc1cccc(C(=O)Nc2cccc(C(=O)NC3=NN(c4c(Cl)cc(Cl)cc4Cl)C(=O)C3)c2)c1	-	44	-	-	-
CCOc1ccc2c(c1)[N+](C)(C)C(C)(C)C=C2C	-	-	-	-	-
COC(=O)c1ccccc1NC(=O)CSc1nc(NC(=O)c2ccccc2)c2c(C)c(C)oc2n1	-	67	-	-	-
CCNc1ccc(Br)cc(C(=O)/C=C/c2c(Cl)cccc2Cl)c1=O	-	-	-	-	84
Clc1ccc(-c2cnc3n2CCCCC3)cc1	-	43	-	-	-
Cc1ccc(NC(=O)CN2C(=O)N/C(=C/c3cccn3-c3ccc(C(=O)O)cc3)C2=O)cc1	97	49	50	93	107
